Measured values reported in ChEMBL document CHEMBL1146754, “Estrogen receptor ligands. Part 4: The SAR of the syn-dihydrobenzoxathiin SERAMs” (Bioorg Med Chem Lett, 2004).

Legend:
Estrogen receptor beta [1] = target: T1, Estrogen receptor beta (Homo sapiens, UniProt Q92731)
Estrogen receptor [2] = target: T2, Estrogen receptor (Homo sapiens, UniProt P03372)
T2 sequence (P03372 whole entry): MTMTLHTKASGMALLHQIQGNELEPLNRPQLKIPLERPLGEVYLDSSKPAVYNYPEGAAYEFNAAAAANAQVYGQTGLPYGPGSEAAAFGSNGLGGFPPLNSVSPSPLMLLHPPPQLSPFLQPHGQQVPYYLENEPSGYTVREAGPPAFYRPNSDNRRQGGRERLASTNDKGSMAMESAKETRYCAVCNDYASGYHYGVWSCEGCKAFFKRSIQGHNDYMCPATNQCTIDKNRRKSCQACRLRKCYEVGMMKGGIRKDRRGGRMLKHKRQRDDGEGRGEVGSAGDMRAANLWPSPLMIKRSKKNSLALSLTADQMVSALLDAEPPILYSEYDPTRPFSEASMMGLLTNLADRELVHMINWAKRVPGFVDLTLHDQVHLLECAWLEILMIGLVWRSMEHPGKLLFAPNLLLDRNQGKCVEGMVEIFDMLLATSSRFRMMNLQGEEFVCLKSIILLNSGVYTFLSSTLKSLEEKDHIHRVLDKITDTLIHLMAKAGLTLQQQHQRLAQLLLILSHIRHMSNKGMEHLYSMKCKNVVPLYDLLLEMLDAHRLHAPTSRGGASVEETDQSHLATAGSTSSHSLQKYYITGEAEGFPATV

Estrogen receptor beta [3] = target: T1, Estrogen receptor beta; assay: Potency in cellular transactivation assay utilizing HEK293 cells stably co-transfected with human estrogen receptor beta and the alkaline phosphatase reporter gene; format: functional, cell-based
Estrogen receptor [4] = target: T2, Estrogen receptor; assay: Potency in cellular transactivation assay utilizing HEK293 cells stably co-transfected with human estrogen receptor alpha and the alkaline phosphatase reporter gene.; format: functional, cell-based
[5] = target: T3, Estrogen receptor (Rattus norvegicus) (UniProt P06211+Q62986); settings: at 1 mg/kg
[6] = target: T3, Estrogen receptor (Rattus norvegicus); settings: at 1 mg/kg; remark: listed apart in the source
[7] = (§1) Plasma clearance of the compound in female Sprague-Dawley rats; format: ADME, organism-based; settings: female, Sprague-Dawley, rat, plasma
Method in brief: (§2)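 Female Sprague–Dawley rats were dosed intravenously at 1 mpk (n = 2) and orally at 2 mpk (n = 3) for pharmacokinetic evaluation.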

[8] = (§3) Bioavailability in rat (Sprague-Dawley) (female); format: ADME, organism-based; settings: female, Sprague-Dawley, in vivo
Method in brief: as §2

[9] = (§4) Half life period in female Sprague-Dawley rats; format: ADME, organism-based; settings: female, Sprague-Dawley, rat, in vivo
Method in brief: as §2

[10] = target: T3, Estrogen receptor (Rattus norvegicus); settings: at 1 mg/kg; remark: listed apart in the source
[11] = target: T3, Estrogen receptor (Rattus norvegicus); settings: at 1 mg/kg; remark: listed apart in the source
Rattus norvegicus [12] = species on record: Rattus norvegicus; assay: as §1; format: ADME, organism-based; settings: in vivo
Method in brief: as §2

Rattus norvegicus [13] = species on record: Rattus norvegicus; assay: as §3; format: ADME, organism-based; settings: in vivo
Method in brief: as §2

Rattus norvegicus [14] = species on record: Rattus norvegicus; assay: as §4; format: ADME, organism-based; settings: in vivo
Method in brief: as §2

Estrogen receptor beta [15] = target: T1, Estrogen receptor beta; assay: Agonist effect in transcriptional activation in HEK293 cells expressing human estrogen receptor beta; NA= not active; format: functional, cell-based
Estrogen receptor [16] = target: T2, Estrogen receptor; assay: Agonist effect in transcriptional activation in HEK293 cells expressing human estrogen receptor alpha; NA= not active; format: functional, cell-based

T1 sequence (Q92731 whole entry): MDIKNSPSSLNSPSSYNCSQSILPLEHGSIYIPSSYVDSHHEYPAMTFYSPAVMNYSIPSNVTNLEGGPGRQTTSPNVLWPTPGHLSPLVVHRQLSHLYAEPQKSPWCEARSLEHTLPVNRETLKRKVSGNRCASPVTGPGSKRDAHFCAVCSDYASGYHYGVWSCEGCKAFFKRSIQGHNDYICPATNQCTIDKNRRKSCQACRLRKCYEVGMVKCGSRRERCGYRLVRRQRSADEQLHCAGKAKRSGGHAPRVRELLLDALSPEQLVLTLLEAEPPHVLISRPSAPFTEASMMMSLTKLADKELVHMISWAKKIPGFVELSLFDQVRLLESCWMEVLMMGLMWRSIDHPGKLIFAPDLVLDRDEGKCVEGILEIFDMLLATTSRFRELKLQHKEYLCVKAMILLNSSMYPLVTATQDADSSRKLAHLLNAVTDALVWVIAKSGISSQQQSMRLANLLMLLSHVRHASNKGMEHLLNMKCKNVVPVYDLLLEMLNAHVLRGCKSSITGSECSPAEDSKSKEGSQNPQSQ

| Compound | IC50 (Estrogen receptor beta [1]) | IC50 (Estrogen receptor [2]) | IC50 (Estrogen receptor beta [3]) | IC50 (Estrogen receptor [4]) | Antagonism [5] | Estrogenic effect [6] | also measured |
| --- | --- | --- | --- | --- | --- | --- | --- |
| Oc1cccc([C@H]2Sc3cc(O)ccc3O[C@H]2c2ccc(OCCN3CCOCC3)cc2)c1 | 318 nM | 3.8 nM | 65.3 nM | 4.7 nM | 54% | 29% | – |
| Oc1ccc([C@@H]2Sc3cc(O)ccc3O[C@@H]2c2ccc(OCCN3CCCCC3)cc2)cc1 (stereo in doubt; 11) [listing 1 of 2 here] | – | – | – | – | – | – | CL (Rattus norvegicus [12]): 5 mL/min/kg; F (Rattus norvegicus [13]): 31%; T1/2 (Rattus norvegicus [14]): 3.8 h |
| Oc1ccc([C@@H]2Sc3cc(Cl)c(O)cc3O[C@@H]2c2ccc(OCCN3CCCCC3)cc2)cc1 | 520 nM | 23.1 nM | 3020 nM | 61 nM | – | – | – |
| Oc1ccc([C@@H]2Sc3cc(O)ccc3O[C@@H]2c2ccc(OCCN3CCCCC3)cc2)cc1 (stereo in doubt; 11L) [listing 1 of 2 here] | – | – | – | – | – | – | CL (Rattus norvegicus [12]): 31 mL/min/kg; F (Rattus norvegicus [13]): 10%; T1/2 (Rattus norvegicus [14]): 1.6 h |
| Oc1ccc([C@@H]2Sc3cc(O)ccc3O[C@@H]2c2ccc(OCCN3CCCCC3)cc2)cc1 (stereo in doubt; 11) [listing 2 of 2 here] | – | – | – | – | 77% | 5% | – |
| Oc1ccc([C@@H]2Sc3cc(O)ccc3O[C@@H]2c2ccc(OCCN3CCCCC3)cc2)cc1 (stereo in doubt; 11L) [listing 2 of 2 here] | – | – | – | – | – | – | Antagonism [10]: 16%; Estrogenic effect [11]: 1% |
| Oc1cccc([C@H]2Sc3cc(O)ccc3O[C@H]2c2ccc(OCCNC3CCCCCC3)cc2)c1 | 103 nM | 1.2 nM | 67 nM | 3.5 nM | 57% | 22% | – |
| CN(C)CCOc1ccc([C@@H]2Oc3ccc(O)cc3S[C@@H]2c2cccc(O)c2)cc1 | 129 nM | 1.4 nM | 7.3 nM | 2.3 nM | 34% | 69% | – |
| Oc1cccc([C@H]2Sc3cc(O)ccc3O[C@H]2c2ccc(OCCN3CCCCC3)cc2)c1 | 115 nM | 4.1 nM | 157 nM | 5.4 nM | 78% | 12% | – |
| Oc1ccc([C@@H]2Sc3c(O)cc(O)cc3O[C@@H]2c2ccc(OCCN3CCCCC3)cc2)cc1 | 788 nM | 25 nM | – | – | 64% | 7% | – |
| Oc1ccc([C@H]2Sc3cc(O)ccc3O[C@H]2c2ccc(OCCN3CCCCC3)cc2)cc1 | – | – | – | – | – | – | clearance [7]: 10 mL/min/kg; bioavailability [8]: 62%; half-life [9]: 3.4 h; Estrogenic effect [11]: 9% |
| Cc1cc(O)cc2c1O[C@H](c1ccc(OCCN3CCCCC3)cc1)[C@H](c1ccc(O)cc1)S2 | 343 nM | 5.3 nM | 690 nM | 22.6 nM | -4% | 12% | – |
| CC1CCN(CCOc2ccc([C@@H]3Oc4ccc(O)cc4S[C@@H]3c3cccc(O)c3)cc2)CC1 | 109 nM | 0.8 nM | 132 nM | 4 nM | 59% | 29% | – |
| Oc1cccc(C2Sc3cc(O)ccc3OC2c2ccc(OCCN3CCCCC3)cc2)c1 (stereo unspecified) | 250 nM | 3 nM | 245 nM | 3.6 nM | 90% | 16% | – |
| Cc1cc2c(cc1O)O[C@H](c1ccc(OCCN3CCCCC3)cc1)[C@H](c1ccc(O)cc1)S2 | 595 nM | 34.9 nM | – | – | – | – | – |
| COc1ccc(C2Sc3cc(O)ccc3OC2c2ccc(OCCN3CCCCC3)cc2)cc1 (stereo unspecified) | 792 nM | 41.1 nM | > 1000 nM | 274 nM | – | – | – |
| Oc1ccc([C@@H]2Sc3cc(O)c(F)cc3O[C@@H]2c2ccc(OCCN3CCCCC3)cc2)cc1 | 413 nM | 13.5 nM | – | – | 53% | 13% | – |
| CCc1cc(O)cc2c1S[C@@H](c1ccc(O)cc1)[C@@H](c1ccc(OCCN3CCCCC3)cc1)O2 | 185 nM | 53.3 nM | 1460 nM | 342 nM | – | – | – |
| CC1CCCC(C)N1CCOc1ccc([C@@H]2Oc3ccc(O)cc3S[C@@H]2c2cccc(O)c2)cc1 (stereo partly specified) | 350 nM | 3.4 nM | – | – | 43% | 30% | IC50 (Estrogen receptor beta [15]): Not Active; IC50 (Estrogen receptor [16]): Not Active |
| Oc1ccc2c(c1)SC(c1ccccc1)C(c1ccc(OCCN3CCCCC3)cc1)O2 (stereo unspecified) | 300 nM | 11.9 nM | – | – | – | – | – |

Further molecules by falling IC50 (Estrogen receptor beta [1]), results first:

| IC50 (Estrogen receptor beta [1]) | IC50 (Estrogen receptor [2]) | IC50 (Estrogen receptor beta [3]) | IC50 (Estrogen receptor [4]) | Antagonism [5] | Estrogenic effect [6] | Compound | also measured |
| --- | --- | --- | --- | --- | --- | --- | --- |
| 105 nM | 5.3 nM | 1010 nM | 25.4 nM | – | – | Oc1ccc([C@@H]2Sc3cc(O)cc(Cl)c3O[C@@H]2c2ccc(OCCN3CCCCC3)cc2)cc1 | – |
| 73 nM | 5.4 nM | 2370 nM | 14.8 nM | 36% | 38% | Oc1ccc([C@@H]2Sc3cc(O)c(Cl)cc3O[C@@H]2c2ccc(OCCN3CCCCC3)cc2)cc1 | – |
| 66.6 nM | 3.8 nM | 1550 nM | 94 nM | 9.5% | 5% | Oc1ccc2c(c1)SC(c1ccc(F)cc1)C(c1ccc(OCCN3CCCCC3)cc1)O2 (stereo unspecified) | – |
| 54 nM | 1.2 nM | 68.3 nM | 9.3 nM | 29% | 27% | Cc1c(O)ccc2c1O[C@H](c1ccc(OCCN3CCCCC3)cc1)[C@H](c1ccc(O)cc1)S2 | – |
| 46.2 nM | 2 nM | 200 nM | 5.5 nM | – | – | Cc1cc(O)cc2c1S[C@@H](c1ccc(O)cc1)[C@@H](c1ccc(OCCN3CCCCC3)cc1)O2 | clearance [7]: 51 mL/min/kg; bioavailability [8]: 6%; half-life [9]: 2.7 h |
| 44.4 nM | 1.8 nM | 239 nM | 5 nM | 67% | 1% | Oc1ccc([C@@H]2Sc3ccc(O)cc3O[C@@H]2c2ccc(OCCN3CCCCC3)cc2)cc1 | clearance [7]: 154 mL/min/kg; bioavailability [8]: 0%; half-life [9]: 2.2 h |
| 37 nM | 0.9 nM | 40.1 nM | 1.7 nM | 77% | 22% | Oc1cccc([C@H]2Sc3cc(O)ccc3O[C@H]2c2ccc(OCCN3CCCC3)cc2)c1 | – |
| 25 nM | 4.7 nM | – | – | – | – | CCc1c(O)ccc2c1O[C@H](c1ccc(OCCN3CCCCC3)cc1)[C@H](c1ccc(O)cc1)S2 | – |
| 18 nM | 1 nM | – | – | – | – | Oc1ccc([C@H]2Sc3c(ccc(O)c3F)O[C@H]2c2ccc(OCCN3CCCCC3)cc2)cc1 | clearance [7]: 18 mL/min/kg; bioavailability [8]: 37%; half-life [9]: 3.1 h; Antagonism [10]: 100%; Estrogenic effect [11]: 1% |
| 14 nM | 2.4 nM | 64 nM | 1 nM | 67% | 27% | Oc1ccc([C@@H]2Sc3c(ccc(O)c3Cl)O[C@@H]2c2ccc(OCCN3CCCCC3)cc2)cc1 | – |
| 13.2 nM | 0.8 nM | 177 nM | 2.5 nM | 76% | 7% | Oc1ccc([C@@H]2Sc3c(ccc(O)c3F)O[C@@H]2c2ccc(OCCN3CCCCC3)cc2)cc1 | clearance [7]: 16 mL/min/kg; bioavailability [8]: 22%; half-life [9]: 2.4 h |
| 13 nM | 0.5 nM | 516 nM | 6.1 nM | 89% | -2% | Oc1ccc([C@@H]2Sc3c(F)cc(O)cc3O[C@@H]2c2ccc(OCCN3CCCCC3)cc2)cc1 | clearance [7]: 41 mL/min/kg; bioavailability [8]: 4.4%; half-life [9]: 5.9 h |
| 8 nM | 0.51 nM | 121 nM | 3.4 nM | 68% | 12% | Oc1ccc([C@@H]2Sc3c(Cl)cc(O)cc3O[C@@H]2c2ccc(OCCN3CCCCC3)cc2)cc1 | – |
| 1.1 nM | 1.3 nM | – | – | – | – | Oc1ccc2c(c1)S[C@@H](c1ccccc1O)[C@@H](c1ccc(OCCN3CCCCC3)cc1)O2 | – |
